The text below walks through data of ChEMBL document CHEMBL1124692, “Synthesis of a tritium-labeled indolidan analogue and its use as a radioligand for phosphodiesterase-inhibitor cardiotonic binding sites” (J Med Chem, 1989).

Broadly, the IC50 is the concentration that inhibits the measured activity by half. A low value points to inhibition by little substance. In general, Ki refers to the equilibrium dissociation constant of an inhibitor or competing ligand from its target. A higher Ki goes with weaker binding. What is called Kd is the constant that tells how readily two partners part at equilibrium.

The structures appear in SMILES notation.

Assay [1] has as its target T1, Phosphodiesterase 4 (Homo sapiens, UniProt P27815+Q08499+Q07343+Q08493). Briefly: Inhibition of sarcoplasmic reticulum Phosphodiesterase 4. The format is protein assay, Canis lupus familiaris.
Assay [2] deals with T1, Phosphodiesterase 4. Briefly: (§1) Displacement [3H]LY-186,126 from phosphodiesterase 4 of myocardial vesicles. The format is tissue-based, Canis lupus familiaris, Myocardium. Put shortly:
(§2)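 Canine ventricular myocardial vesicles (mixed sarcolemmal and SR; stored at –80 °C), about 100 μg protein, incubated 60 min at 25 °C in 50 mM Tris-Cl pH 7.4, 5 mM MgCl2, 0.01% BSA with 10 nM [3H]-LY186126 (79.2 Ci/mmol). Competitors in DMSO were tested at 0.003–100 μM in half-log steps. Samples were filtered on GF/C and washed with cold phosphate. Specific binding is the part displaced by 100 μM indolidan. Run in triplicate; Ki from nonlinear least-squares fits.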

The nature of assay [3]: as §1. It counts as tissue-based, Canis lupus familiaris, Myocardium. An outline of the steps:
as §2

Assay [4] concerns the target T1, Phosphodiesterase 4. Briefly: Binding affinity for sarcoplasmic reticulum phosphodiesterase 4 of canine ventricle. The format is protein assay, Canis lupus familiaris. The conditions noted are these: target entry is the homologue from another species.
For assay [5], the target named is T1, Phosphodiesterase 4. In words: Binding affinity for Phosphodiesterase 4 of canine myocardial vesicles. The format is protein assay, Canis lupus familiaris. The conditions noted are these: target entry is the homologue from another species. An outline of the steps: as §2

The compound `CN1C(=O)C(C)(C)c2cc(C3=NNC(=O)CC3)ccc21` registered an IC50 in assay [1] of 760 nM.

The compound `CC1(C)C(=O)Nc2ccc(C3=NNC(=O)CC3)cc21` [INDOLIDAN] came in with an IC50 in assay [1] of 150 nM. The inhibitory constant (Ki) in assay [2] was 5.4 nM.

Take `CC1CC(=O)NN=C1c1ccc2c(c1)C(C)(C)C(=O)N2` (centres undefined): in assay [2], the Ki was found to be 0.54 nM.

For `O=C1CCC(c2ccc3c(c2)CCC(=O)N3)=NN1`, in assay [3], the inhibitory constant (Ki) was 2.5 nM.

For `CC1CC(=O)NN=C1c1ccc2c(c1)C(C)(C)C(=O)N2C` (centres undefined), the Kd in assay [4] was found to be 3.9 nM; in assay [5], 4.1 nM. Moreover, the half-maximal inhibitory concentration (IC50) in assay [1] is reported as 120 nM.

In the case of `CN1N=C(c2ccc3c(c2)CC(=O)N3)CCC1=O`, in assay [2], the Ki is reported as 61400 nM.
